From ChEMBL document CHEMBL3045293, “Effect of the herbicides terbuthylazine and glyphosate on photosystem II photochemistry of young olive (Olea europaea) plants” (J Agric Food Chem, 2011)

Key:
Type in all cases: organism-based
Olea europaea [1] = assay: Toxicity in young Olea europaea (olive) plants assessed as reduction in photosynthetic rate at 3 kg/ha measured 60 days post dose; settings: in vivo, 1440 h
How it was run: (§1)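 Gas exchange (net photosynthetic rate, stomatal conductance, intercellular CO2) measured on young olive plants in triplicate pots. Herbicide was applied to the soil surface 24 h after OW addition, and pots without herbicide or OW served as controls. Readings were taken 24 h, 15 days and 60 days after treatment. Values are mean ± SE, n = 9, compared by Tukey test (P < 0.05).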

Olea europaea [2] = assay: Toxicity in young Olea europaea (olive) plants assessed as reduction in photosynthetic rate at 3 kg/ha measured 15 days post dose in presence of oil Olea europaea (olive)-mill waste; settings: in vivo, 360 h; how it was run: as §1
Olea europaea [3] = assay: Toxicity in young Olea europaea (olive) plants assessed as reduction in stomatal conductance at 3 kg/ha measured 15 days post dose; settings: in vivo, 360 h; how it was run: as §1
Olea europaea [4] = assay: Toxicity in young Olea europaea (olive) plants assessed as reduction in intracellular CO2 level at 3 kg/ha measured 15 days post dose in presence of oil Olea europaea (olive)-mill waste; settings: in vivo, 360 h; how it was run: as §1
Olea europaea [5] = assay: Toxicity in young Olea europaea (olive) plants assessed as reduction in photosynthetic rate at 3 kg/ha measured 15 days post dose; settings: in vivo, 360 h; how it was run: as §1
Olea europaea [6] = assay: Toxicity in young Olea europaea (olive) plants assessed as induction of chronic photoinhibition of photosystem II at 3 kg/ha measured 60 days post dose in presence of oil Olea europaea (olive)-mill waste; settings: in vivo, 1440 h
Olea europaea [7] = assay: Toxicity in young Olea europaea (olive) plants assessed as reduction in non-photochemical quenching photosystem II at 3 kg/ha measured 15 days post dose; settings: in vivo, 360 h
How it was run: (§2)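 Leaves of potted young olive plants; herbicide applied to the soil surface 24 h after olive-mill waste (OW) amendment; triplicate pots; untreated pots without herbicide or OW as controls. Modulated chlorophyll fluorescence (portable fluorimeter) read at 24 h, 15 days and 60 days. Light- and dark-adapted parameters taken at dawn (1–7 μmol m2 s1) and midday (1700 μmol m2 s1), after 30 min dark adaptation in leaf-clips.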

Olea europaea [8] = assay: Toxicity in young Olea europaea (olive) plants assessed as reduction in photosynthetic rate at 3 kg/ha measured 60 days post dose in presence of oil Olea europaea (olive)-mill waste; settings: in vivo, 1440 h; how it was run: as §1
Olea europaea [9] = assay: Toxicity in young Olea europaea (olive) plants assessed as reduction in stomatal conductance at 3 kg/ha measured 60 days post dose; settings: in vivo, 1440 h; how it was run: as §1
Olea europaea [10] = assay: Toxicity in young Olea europaea (olive) plants assessed as effect on maximum quantum efficiency of photosystem II at 3 kg/ha measured 15 days post dose; settings: in vivo, 360 h; how it was run: as §2
Olea europaea [11] = assay: Toxicity in young Olea europaea (olive) plants assessed as reduction in quantum efficiency of photosystem II at 3 kg/ha measured 15 days post dose; settings: in vivo, 360 h; how it was run: as §2
Olea europaea [12] = assay: Toxicity in young Olea europaea (olive) plants assessed as reduction in intracellular CO2 level at 3 kg/ha measured 60 days post dose in presence of oil Olea europaea (olive)-mill waste; settings: in vivo, 1440 h; how it was run: as §1
Olea europaea [13] = assay: Toxicity in young Olea europaea (olive) plants assessed as reduction in intracellular CO2 level at 3 kg/ha measured 60 days post dose; settings: in vivo, 1440 h; how it was run: as §1
Olea europaea [14] = assay: Toxicity in young Olea europaea (olive) plants assessed as induction of chronic photoinhibition of photosystem II at 3 kg/ha measured 60 days post dose; settings: in vivo, 1440 h
Olea europaea [15] = assay: Toxicity in young Olea europaea (olive) plants assessed as reduction in intracellular CO2 level at 3 kg/ha measured 15 days post dose; settings: in vivo, 360 h; how it was run: as §1
Olea europaea [16] = assay: Toxicity in young Olea europaea (olive) plants assessed as effect on maximum quantum efficiency of photosystem II at 3 kg/ha measured at midday 24 hr post dose; settings: in vivo; how it was run: as §2
Olea europaea [17] = assay: Toxicity in young Olea europaea (olive) plants assessed as stomatal conductance at 3 kg/ha measured 60 days post dose in presence of oil Olea europaea (olive)-mill waste; settings: in vivo, 1440 h; how it was run: as §1
Olea europaea [18] = assay: Toxicity in young Olea europaea (olive) plants assessed as reduction in maximum quantum efficiency of photo system measured by Fv/Fm ratio 2 at 3 kg/ha measured 60 days post dose (reference value: 0.8); settings: in vivo, 1440 h; how it was run: as §2
Olea europaea [19] = assay: Toxicity in young Olea europaea (olive) plants assessed as reduction in non-photochemical quenching photosystem II at 3 kg/ha measured 60 days post dose; settings: in vivo, 1440 h; how it was run: as §2
Olea europaea [20] = assay: Toxicity in young Olea europaea (olive) plants assessed as stomatal conductance at 3 kg/ha measured 15 days post dose in presence of oil Olea europaea (olive)-mill waste; settings: in vivo, 360 h; how it was run: as §1
Olea europaea [21] = assay: Toxicity in young Olea europaea (olive) plants assessed as reduction in quantum efficiency of photosystem II at 3 kg/ha measured 60 days post dose; settings: in vivo, 1440 h; how it was run: as §2

| Compound | Activity (Olea europaea [1]) | Activity (Olea europaea [2]) | Activity (Olea europaea [3]) | Activity (Olea europaea [4]) | Activity (Olea europaea [5]) | Activity (Olea europaea [6]) | Activity (Olea europaea [7]) | Activity (Olea europaea [8]) | Activity (Olea europaea [9]) | Activity (Olea europaea [10]) | Activity (Olea europaea [11]) | Activity (Olea europaea [12]) | Activity (Olea europaea [13]) | Activity (Olea europaea [14]) | Activity (Olea europaea [15]) | Activity (Olea europaea [16]) | other results |
| --- | --- | --- | --- | --- | --- | --- | --- | --- | --- | --- | --- | --- | --- | --- | --- | --- | --- |
| O=C(O)CNCP(=O)(O)O [GLYPHOSATE] | Non-toxic | Toxic | Non-toxic | Toxic | Non-toxic | Non-toxic | Non-toxic | Non-toxic | Non-toxic | Toxic | Non-toxic | Non-toxic | Non-toxic | Non-toxic | Non-toxic | Toxic |  |
| CCNc1nc(Cl)nc(NC(C)(C)C)n1 [Terbuthylazine] | Toxic | Non-toxic | Toxic | Non-toxic | Toxic | Non-toxic | Non-toxic | Non-toxic | Non-toxic | Toxic | Non-toxic | Non-toxic | Non-toxic | Toxic | Toxic | Toxic | Activity (Olea europaea [17]): Non-toxic; Ratio (Olea europaea [18]): 0.6; Activity (Olea europaea [19]): Toxic; Activity (Olea europaea [20]): Non-toxic; Activity (Olea europaea [21]): Toxic |
